How the values were obtained:
[1] = target: Aldo-keto reductase family 1 member B1 (Rattus norvegicus, UniProt P07943); assay: Inhibition of aldose reductase in rat lens homogenate
Method in brief: (§1)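 Crude enzyme was supernatant of rat lens homogenate. Reaction was started with NADPH at 30 °C, run 30 min and stopped with HCl. NADP was converted to a fluorescent product with NaOH/imidazole at 60 °C for 20 min. Read-out was fluorescence at ex 360/em 460 nm.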

[2] = target: Aldo-keto reductase family 1 member B1 (Rattus norvegicus) (UniProt P07943); assay: Inhibition of aldose reductase in rat lens homogenate at 100 uM; method in brief: as §1
[3] = target: Aldo-keto reductase family 1 member B1 (Rattus norvegicus) (UniProt P07943); assay: Inhibition of aldose reductase in rat lens homogenate at 30 uM; method in brief: as §1

Row | IC50 [1] [µM] | inhibition [2] [%] | Structure (SMILES) | inhibition [3] [%]
1 | > 100 | 10 | COc1cc([C@H]2c3c(cc(OC)c(O)c3OC)C[C@@H](CO)[C@@H]2CO)cc(OC)c1O | –
2 | > 100 | 25 | CC1(C)C(=O)CC[C@]2(C)[C@H]3CC=C4[C@@H]5C[C@](C)(C(=O)O)C[C@H](O)[C@]5(C)CC[C@@]4(C)[C@]3(C)CC[C@@H]12 | –
3 | > 100 | 3 | CC1(C)CC[C@]2(C)CC[C@]3(C)C(=CC[C@@H]4[C@@]5(C)CCC(=O)C(C)(C)[C@@H]5CC[C@]43C)[C@@H]2C1 | –
4 | > 100 | 24 | COc1cc([C@H]2c3c(cc(OC)c(O)c3OC)C[C@@H](CO)[C@@H]2CO)ccc1O | –
5 | 26 | – | CC1(C)[C@@H](O)CC[C@]2(C)[C@H]3CC=C4[C@@H]5C[C@](C)(C(=O)O)C[C@@H](O)[C@]5(C)CC[C@@]4(C)[C@]3(C)CC[C@@H]12 | –
6 | > 100 | 8 | C[C@H]1C(=O)CC[C@@H]2[C@]1(C)CC[C@H]1[C@@]2(C)CC[C@@]2(C)[C@@H]3CC(C)(C)CC[C@]3(C)C[C@H](O)[C@]12C | –
7 | 98 | – | C[C@H]1C(=O)CC[C@@H]2[C@]1(C)CC[C@H]1[C@@]2(C)CC[C@@]2(C)[C@@H]3C[C@](C)(CO)CC[C@]3(C)CC[C@]12C [3-OXO-29-HYDROXYFRIEDELANE] | –
8 | > 100 | 26 | C[C@@H]1[C@H]2C3=CC[C@@H]4[C@@]5(C)CCC(=O)C(C)(C)[C@@H]5CC[C@@]4(C)[C@]3(C)CC[C@@]2(C)[C@@H](O)C[C@H]1C(=O)O [DEMETHYLREGELIN] | –
9 | > 100 | 36 | COc1cc([C@H]2c3cc(O)c(OC)cc3C[C@@H](CO)[C@@H]2CO)ccc1O [ISOLARICIRESINOL] | –
10 | 3.2 | – | O=c1c2cc(O)c(O)cc2oc2cc(O)c([C@@H]3O[C@H](CO)[C@@H](O)[C@H](O)[C@H]3O)c(O)c12 [MANGIFERIN] | –
11 | 72 | – | CC1(C)[C@@H](O)CC[C@]2(C)[C@H]3CC=C4[C@@H]5C[C@](C)(C(=O)O)C[C@H](O)[C@]5(C)CC[C@@]4(C)[C@]3(C)CC[C@@H]12 [MAYTENFOLIC ACID] | –
12 | > 100 | 44 | C[C@H]1C(=O)CC[C@@H]2[C@]1(C)CC[C@H]1[C@@]2(C)CC[C@@]2(C)[C@@H]3C[C@](C)(C(=O)O)CC[C@]3(C)CC[C@]12C [MAYTENOIC ACID] | –
13 | > 100 | 19 | C[C@@H]1[C@@]23CC[C@H]4[C@@](C)(CC[C@@]5(C)[C@@H]6C[C@](C)(C(=O)O)CC[C@]6(C)CC[C@]45C)[C@@H]2C[C@@H](O)[C@]1(O)OC3 [ORTHOSPHENIC ACID] | –
14 | > 100 | 2 | C[C@@H]1[C@@]23CC[C@H]4[C@@](C)(CC[C@@]5(C)[C@@H]6C[C@](C)(C(=O)O)CC[C@]6(C)CC[C@]45C)[C@@H]2CC[C@@]1(O)OC3 [SALASPERMIC ACID] | –
15 | > 100 | 27 | C[C@@H]1[C@H]2C3=CC[C@@H]4[C@@]5(C)CC[C@H](O)C(C)(C)[C@@H]5CC[C@@]4(C)[C@]3(C)CC[C@@]2(C)[C@@H](O)C[C@H]1C(=O)O [TRIPTERYGIC ACID A] | –
16 | 14 | – | CC1=C2CC[C@H]3[C@@](C)(CC[C@@]4(C)[C@@H]5C[C@@H](C)C(=O)[C@@H](O)[C@]5(C)CC[C@]34C)[C@@H]2C[C@H](O)C1=O [TRIPTOCALLINE A] | –
17 | 100 | 48 | C[C@H]1C(=O)[C@H](O)C[C@@H]2[C@]1(C)CC[C@H]1[C@@]2(C)CC[C@@]2(C)[C@@H]3C[C@](C)(C(=O)O)CC[C@]3(C)CC[C@]12C [WILFOLIC ACID C] | –
18 | > 100 | 6 | CC1(C)CC[C@]2(C)CC[C@]3(C)C(=CC[C@@H]4[C@@]5(C)CC[C@H](O)C(C)(C)[C@@H]5CC[C@]43C)[C@@H]2C1 [beta-AMYRIN] | –

Row | Structure (SMILES) | IC50 [1] [µM] | inhibition [2] [%] | inhibition [3] [%]
19 | Oc1cc(O)c2c(c1)O[C@H](c1ccc(O)c(O)c1)[C@H](O)C2 [(-)-EPICATECHIN] | > 30 | – | 41
20 | CC(=O)OC[C@]12[C@@H](OC(=O)c3ccccc3)C[C@@H]3[C@@H](OC(C)=O)[C@]1(OC3(C)C)[C@H](C)C[C@H](OC(C)=O)[C@@H]2O [CELAHIN C] | 95 | – | –
21 | Oc1cc(O)c2c(c1)O[C@H](c1ccc(O)c(O)c1)[C@@H](O)C2 [CIANIDANOL] | > 30 | – | 38
22 | Oc1cc(O)c2c(c1)O[C@H](c1cc(O)c(O)c(O)c1)[C@H](O)C2 [EPIGALLOCATECHIN] | > 30 | – | 19
23 | Cc1c(O)c(O)cc2c1CC[C@H]1[C@@]2(C)CC[C@@]2(C)[C@@H]3C[C@@H](C)C(=O)[C@@H](O)[C@]3(C)CC[C@]12C [REGEOL A] | 30 | – | –
24 | CC1=C(O)C(=O)C=C2C1=CC=C1[C@@]2(C)CC[C@@]2(C)[C@@H]3C[C@@H](C)C(=O)[C@@H](O)[C@]3(C)CC[C@]12C [TINGENIN B] | 7 | – | –
25 | CC1=C(O)C(=O)C=C2C1=CC=C1[C@@]2(C)CC[C@@]2(C)[C@@H]3C[C@@H](C)C(=O)C[C@]3(C)CC[C@]12C [TINGENONE] | 13 | – | –

Source: ChEMBL document CHEMBL1146592, “Structures of new friedelane-type triterpenes and eudesmane-type sesquiterpene and aldose reductase inhibitors from Salacia chinensis” (J Nat Prod, 2003)
